One assay concerns HeLa. Put plainly: Cytotoxicity against human HeLa cells assessed as reduction in mean cell viability after 72 hrs by MTT assay. The assay is classed as functional, cell-based. The method in brief:
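HeLa-CCL-2 cells in DMEM with 10% heat-inactivated FBS, 2 mM L-glutamine and nonessential amino acids. Plated at 1000 cells/well with 24 h adherence. Treated in ethanol (1% final) for 72 h at 37 °C under 5% CO₂, with ethanol controls. Absorbance of DMSO-dissolved formazan at 550 nm, 690 nm reference. IC₅₀ by nonlinear regression of percent viability.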
For orientation: Formazan colour is commonly taken as a measure of viable cells.

Another assay has as its system DU-145. Put plainly: Cytotoxicity against human DU145 cells assessed as reduction in mean cell viability after 72 hrs by MTT assay. Type of assay: functional, cell-based. To be noted: DU-145, 72 h. The method in brief: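 DU-145 prostate cells in RPMI-1640 with 10% heat-inactivated FBS, penicillin–streptomycin and 2 mM L-glutamine. Seeded at 2000 cells/well and left 24 h to adhere. Compound added in ethanol (1% final) for 72 h at 37 °C, 5% CO₂, with ethanol-only controls. Formazan dissolved in DMSO and read at 550 nm (690 nm reference). IC₅₀ derived by nonlinear regression of viability versus vehicle.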

A short description of assay [1]: Cytotoxicity against human GM00637 cells assessed as reduction in mean cell viability after 72 hrs by MTT assay. The assay is classed as cell-based. To be noted: GM00637, 72 h. A digest of the protocol: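 SV40-transformed normal skin fibroblasts (GM00637) in MEM Eagle–Earle BSS with 15% heat-inactivated FBS, 2 mM L-glutamine, 2× amino acids and vitamins. Seeded at 10,000 cells/well and left 24 h to adhere. Ethanol-delivered compound (1% final) for 72 h at 37 °C, 5% CO₂. MTT formazan in DMSO read at 550/690 nm. Viability relative to vehicle; IC₅₀ by nonlinear regression.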

One may read the IC50 as the concentration that gives 50% inhibition. As to `O=C1c2nc3n(c2C(=O)c2c1nc1n2CCCC1)CCCC3`, the IC50 with HeLa is 3330 nM; with DU-145 it was 1730 nM; in assay [1], over 5000 nM.

With `O=C1c2nc3n(c2C(=O)c2nc4n(c21)CCCC4)CCC3`, the IC50 in the assay on HeLa turned out to be 950 nM; with DU-145 it was 790 nM; in assay [1], 1270 nM.

With `O=C1c2nc3n(c2C(=O)c2nc4n(c21)CCCCC4)CCCCC3`, the results for the IC50 (with HeLa; in the assay with DU-145; in assay [1]) were 1780 nM, 4460 nM and over 5000 nM, respectively.

For the compound `CCCCn1cnc2c1C(=O)c1nc3n(c1C2=O)CCCC3`, the values for the IC50 (with HeLa; with DU-145; in assay [1]) were 1280 nM, 1350 nM and 2120 nM, respectively.

The values above are taken from ChEMBL document CHEMBL2021842, “COMPARE analysis of the toxicity of an iminoquinone derivative of the imidazo[5,4-f]benzimidazoles with NAD(P)H:quinone oxidoreductase 1 (NQO1) activity and computational docking of quinones as NQO1 substrates” (Bioorg Med Chem, 2012).
